Values joined by “and” are separate entries in the source; they are usually repeats but may differ in a detail not shown here. Equal values may be shown once.
Key:
[1] = system: intracellular tyrosine kinase domain of human PDGFR-β; assay: PDGFR-β activity assay kit; type: biochemical; details: n = 6 each group
Outline: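 Human PDGFR-β kinase activity was measured with a commercial PDGFR-β activity assay kit, n = 6 per group. Values are means ± SEM from three independent experiments, compared with the control group.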

[2] = molecular target: human PDGFR-β (Met 1-Lys 531) protein (human) (UniProt P09619); assay: MST
[3] = molecular target: human PDGFR-β (Met 1-Lys 531) protein (human) (UniProt P09619); assay: SPR
[4] = molecular target: human PDGFR-β (Met 1-Lys 531) protein with the Phe136/Ala136 and Phe138/Ala138 mutations (human) (UniProt P09619); assay: SPR

Row | effect on the activated intracellular tyrosine kinase domain / kinase activity of human PDGFR-β [1] | Kd [2] | Kd [3] | dH [3] | Kd [4] | Molecule
1 | very obvious inhibitory effect |  |  |  |  | CCN(CC)CCNC(=O)c1c(C)[nH]c(/C=C2\C(=O)Nc3ccc(F)cc32)c1C [sunitinib]
2 |  | 5.43 µM | 4.92 µM and 8.02 µM | -2.28 kcal·M^(− 1) | 99.5 µM | destruxin A5 (peptide)

Reference: publication PMC4909612 (EBioMedicine, 2016)
